The values below come from ChEMBL document CHEMBL3779838, “Inhibitory effect of flavonoids on human glutaminyl cyclase” (Bioorg Med Chem, 2016).

The target of experiment [1] is T1, Glutaminyl-peptide cyclotransferase (Homo sapiens, UniProt Q16769). The experiment is described as follows: Inhibition of human recombinant glutaminyl cyclase expressed in Escherichia coli using H-Gln-Gln-H substrate measured for 15 mins by spectrophotometry. The method, boiled down:
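Recombinant hQC expressed in E. coli is tested in a glutamic acid dehydrogenase-coupled reaction: 0–4 mM H-Gln-Gln-H, 30 units/ml GDH, 0.5 mM NADH/H+, 15 mM α-ketoglutaric acid, 0.05 M Tris–HCl pH 8.0. Inhibitor is added at several concentrations with the enzyme to start the reaction, and A340 loss is read over 15 min. IC50 is read graphically from log concentration vs % inhibition. Triplicate.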
Target sequence in this assay (Q16769 whole entry): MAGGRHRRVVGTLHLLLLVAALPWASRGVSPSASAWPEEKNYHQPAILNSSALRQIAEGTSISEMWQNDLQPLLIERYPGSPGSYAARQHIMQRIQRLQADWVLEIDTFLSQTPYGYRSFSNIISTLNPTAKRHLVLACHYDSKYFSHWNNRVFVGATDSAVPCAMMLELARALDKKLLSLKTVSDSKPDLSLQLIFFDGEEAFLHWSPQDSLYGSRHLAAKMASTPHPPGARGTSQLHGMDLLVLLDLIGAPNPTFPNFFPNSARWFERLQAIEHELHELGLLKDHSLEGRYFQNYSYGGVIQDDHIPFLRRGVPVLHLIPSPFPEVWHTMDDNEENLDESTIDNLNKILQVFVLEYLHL

In experiment [2] the target is T1, Glutaminyl-peptide cyclotransferase. The experiment is described as follows: Inhibition of human recombinant glutaminyl cyclase expressed in Escherichia coli at 100 uM using H-Gln-Gln-H substrate measured for 15 mins by spectrophotometry relative to control.
Target sequence in this assay (Q16769 29-361 limits assumed): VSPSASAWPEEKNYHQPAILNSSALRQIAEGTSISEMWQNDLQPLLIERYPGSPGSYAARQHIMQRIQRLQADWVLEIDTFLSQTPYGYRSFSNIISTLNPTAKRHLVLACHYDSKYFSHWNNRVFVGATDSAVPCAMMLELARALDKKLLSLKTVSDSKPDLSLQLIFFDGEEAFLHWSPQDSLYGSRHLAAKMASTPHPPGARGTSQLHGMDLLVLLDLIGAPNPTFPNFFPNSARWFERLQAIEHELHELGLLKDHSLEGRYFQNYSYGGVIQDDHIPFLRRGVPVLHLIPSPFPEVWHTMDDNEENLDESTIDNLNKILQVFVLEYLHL

As usually defined, the IC50 is the concentration that inhibits the measured activity by half. By inhibition is commonly meant the percentage by which the read-out fell short of the control. On to `O=c1cc(-c2ccc(O)cc2)oc2cc(O)ccc12`, for which the IC50 in experiment [1] was 45.2 µM. For the same compound, the inhibition in experiment [2] was found to be 71.8%.

For the compound `COc1ccc(-c2cc(=O)c3ccc(O)cc3o2)cc1`, the inhibition in experiment [2] was 75.2%.

With `COc1ccc(-c2cc(=O)c3c(O)cc(O)cc3o2)c(OC)c1`, the inhibition in experiment [2] turned out to be 71.7%.

`O=c1cc(-c2ccc(O)cc2)oc2cc(O)cc(O)c12`: in experiment [2], the inhibition came to 75.2%.
